zfTRPN1 agonist – activates the zebrafish TRPN1 channel; HEK293 zebrafish TRPN1-YFP, Fluo-8 calcium fluorescence; 100% = response to 87 µM carbachol; 220,000 tested, 0.18% active; activation, % at 3 µM;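 active = activation above its plate's cutoff, the mean activation of test wells on that plate plus 3 SD, cut at about 19% in these data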;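 also: 0% = DMSO alone and 100% = 87 µM carbachol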
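Material: zebrafish TRPN1-YFP in HEK293 cells. Doses: one dose of 3 µM, 0.3% DMSO. Incubation: dye 1 h 37 °C plus 30 min RT. Measured by: intracellular calcium fluorescence with Fluo-8.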
GPR7 antagonist – human neuropeptides B/W receptor 1 antagonism; inhibition, % at 4.4 µM; 290,000 tested, 1.1% active; AID 1861; GPR7-expressing cells, fluorescence antagonist assay; in the data active = inhibition above about 16%, passing the limit was not always enough;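 also: cells stimulated with the agonist NPW; 0% = agonist with vehicle and 100% = vehicle without agonist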
Target sequence (P48145 whole entry, looked up): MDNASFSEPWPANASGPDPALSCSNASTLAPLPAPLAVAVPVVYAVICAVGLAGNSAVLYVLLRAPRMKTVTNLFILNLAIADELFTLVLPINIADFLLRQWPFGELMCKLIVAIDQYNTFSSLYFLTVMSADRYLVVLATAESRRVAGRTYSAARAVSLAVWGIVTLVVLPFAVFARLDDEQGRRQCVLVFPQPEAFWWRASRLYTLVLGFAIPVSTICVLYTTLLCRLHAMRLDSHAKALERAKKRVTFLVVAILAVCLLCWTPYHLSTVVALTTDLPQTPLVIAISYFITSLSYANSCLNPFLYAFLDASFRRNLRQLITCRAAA
TAAR1 agonist – agonists of human TAAR1 | CHO RD-HGA16 TAAR1, Fluo-8 calcium fluorescence; vehicle wells 0%, saturating PEA agonist 100% | activation, % at 3 µM | 360,000 tested, 0.99% active | AID 624467;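 active = activation above the mean activation of all test compounds in the run plus 3 SD, cut at about 38% in these data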
Target sequence (Q96RJ0 whole entry, looked up): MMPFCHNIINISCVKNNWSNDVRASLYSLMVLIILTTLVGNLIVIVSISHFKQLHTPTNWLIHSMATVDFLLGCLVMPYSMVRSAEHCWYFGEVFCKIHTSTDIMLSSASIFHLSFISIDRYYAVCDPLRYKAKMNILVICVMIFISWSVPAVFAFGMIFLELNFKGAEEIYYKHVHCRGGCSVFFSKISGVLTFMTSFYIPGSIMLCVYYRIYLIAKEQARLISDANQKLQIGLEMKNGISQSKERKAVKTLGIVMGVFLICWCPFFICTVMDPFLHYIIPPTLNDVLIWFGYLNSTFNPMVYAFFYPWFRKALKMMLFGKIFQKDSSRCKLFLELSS
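Test system: RD-HGA16 (CHO) cells co-expressing Gα16 and hTAAR1 / Benchmarks: DMSO vehicle as 0%, PEA at EC100 as 100% / Repeats: no replicates (n 1) / Measure: % activation from peak over basal fluorescence ratio, DMSO-to-PEA scaled / Timing: 17-24 h plating, Fluo-8 75 min 37 °C, 30 min RT / Technique: kinetic Fluo-8 calcium fluorescence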
LANA-H2B inh – blocks KSHV LANA binding to histone H2A/H2B; Q9QR71; 320,000 tested, 0.6% active; cell-free LANA-H2A/H2B peptide, fluorescence polarization; inhibition, % (test concentration not listed); in the data active = inhibition mostly above about 10%, no sharp cut-off; inactive = mostly below about 6.7%
TRPML3 ag – human mucolipin-3 channel agonism; Q8TDD5; HEK293 TRPML3-YFP, Fluo-8 calcium fluorescence; 100% = the carbachol control signal; 220,000 tested, 0.29% active; activation, % at 3 µM;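 active = activation above its plate's cutoff, the mean activation of the plate's test wells plus 3 SD, cut at about 12% in these data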;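 also: 0% = DMSO only wells and 100% = carbachol wells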
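Material: TRPML3-YFP stable HEK293 cells | Dosing: One concentration, 3 µM nominal, 0.3% DMSO | Timing: 125 s total fluorescence read per well | Technique: Fluo-8 calcium dye fluorescence, ex 470-495, em 515-575 nm | Measure: Percent activation from peak-to-basal fluorescence ratio, scaled between DMSO and carbachol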
TAAR1 antagonist – antagonists of human TAAR1. CHO RD-HGA16 TAAR1, Fluo-8 calcium fluorescence, antagonist. inhibition, % at 3 µM. 360,000 tested, 1.5% active. AID 624466;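 active = inhibition above a per-plate cutoff, the mean inhibition of test compounds on that plate plus 3 SD, cut at about 49% in these data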;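 also: 0% = DMSO plus EC80 beta-PEA response and 100% = DMSO alone without agonist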
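Assay system: CHO-derived RD-HGA16 cells stably expressing human TAAR1 plus Gα16. Timing: 140 s kinetic read after compound, 140 s after agonist. Technique: kinetic Fluo-8 calcium fluorescence measurement. Measure: % inhibition of agonist calcium response.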
Numbers without * were called inactive. Most compounds without a hit are left out; they make up all but 3.4% or so of the library.

`c1ccc(SCCOCCN2CCOCC2)cc1` gave GPR7 antagonist 1, TAAR1 agonist 0, LANA-H2B inh 3 and TAAR1 antagonist -2.
`CN(CC1CCCN(CCc2ccccc2F)C1)C(=O)c1ccoc1` (stereo not given) gave GPR7 antagonist -9, TAAR1 agonist 1, LANA-H2B inh -1 and TAAR1 antagonist -17.
CC(=O)OC1(C(C)=O)CCC2C3CC(Cl)C4=CC(=O)CCC4(C)C3CCC21C (stereo not given) was read as TAAR1 agonist 1 and TAAR1 antagonist 4.
Screening Cn1c(SCC(=O)c2ccccc2)nc2cccnc21 returned zfTRPN1 agonist 0, GPR7 antagonist -21, TAAR1 agonist 5, LANA-H2B inh 98*, TRPML3 ag 1 and TAAR1 antagonist 6.
Screening CCCCN1CC(COCc2ccccc2)Oc2cccc(OCCN3C(=O)[C@@H]4[C@H](C3=O)C3C=C[C@H]4C3)c2S1(=O)=O (stereo not given in full) returned TAAR1 agonist 18 and TAAR1 antagonist 70*.
Screening O=C(Cn1nnc(-c2ccccc2Cl)n1)N1CCN(S(=O)(=O)c2ccc(Cl)cc2)CC1 returned zfTRPN1 agonist 1, GPR7 antagonist 16*, TAAR1 agonist 5, LANA-H2B inh 0, TRPML3 ag 0 and TAAR1 antagonist 0.
`O=C(Nc1ccccc1)Nc1nnc(Cc2ccc(F)cc2)s1` gave GPR7 antagonist 6, TAAR1 agonist 12, LANA-H2B inh -1 and TAAR1 antagonist -23.
Screening CCCCN1CC(COCc2ccccc2)Oc2cccc(Oc3ccc(SC)c(C)c3)c2S1(=O)=O (stereo not given) returned TAAR1 agonist 1 and TAAR1 antagonist 16.
`O=C1OC(CC(=O)N(Cc2nnc(-c3ccccc3Cl)o2)C2CC2)c2ccccc21` (stereo not given) gave TAAR1 agonist 0, LANA-H2B inh 20* and TAAR1 antagonist 8.
For COC(=O)c1ccccc1NC1CC(=O)N(c2c(C)cccc2C)C1=O (stereo not given) the results were zfTRPN1 agonist -1, GPR7 antagonist -6, TAAR1 agonist 9, LANA-H2B inh 96*, TRPML3 ag 0 and TAAR1 antagonist 13.
CSc1ncnc2c1ncn2CCCNCC(c1ccccc1)c1ccccc1 was read as TAAR1 agonist 8 and TAAR1 antagonist 3.
For COc1cc2c(=O)n(CCCC(=O)NCC3CCCO3)c(=O)n(CC(=O)c3ccc(F)cc3)c2cc1OC (stereo not given) the results were zfTRPN1 agonist 0, GPR7 antagonist -15, TAAR1 agonist 1, LANA-H2B inh -1, TRPML3 ag 1 and TAAR1 antagonist 0.
Screening Cc1ccc(C)c(N2CCN(C(=O)c3cc4ccccn4n3)CC2)c1 returned zfTRPN1 agonist -1, GPR7 antagonist -9, LANA-H2B inh 30* and TRPML3 ag -1.
CSC1=NSC2=NC(=O)/C(=C\c3coc4ccccc4c3=O)C(=N)N12 was read as zfTRPN1 agonist 29*, GPR7 antagonist -1, TAAR1 agonist 383*, LANA-H2B inh 9, TRPML3 ag 15* and TAAR1 antagonist 107*.
For O=C(NCCc1c[nH]c2ccccc12)c1c(Cl)nc2sccn12 the results were zfTRPN1 agonist 1, GPR7 antagonist -8, TAAR1 agonist 39*, LANA-H2B inh 3, TRPML3 ag 0 and TAAR1 antagonist 23.
Screening CCOC(=O)C1(C)CCN1C(=O)c1ccc(F)c(Cl)c1 (stereo not given) returned TAAR1 agonist 3 and TAAR1 antagonist -20.
For O=c1c2ccccc2sc2ccccc12 the results were TAAR1 agonist 0 and TAAR1 antagonist -31.
Cn1c(N)c(C(=O)COC(=O)C2(c3ccc(F)cc3)CCCC2)c(=O)n(C)c1=O was read as zfTRPN1 agonist 0, GPR7 antagonist -4, TAAR1 agonist 25, LANA-H2B inh -3, TRPML3 ag 0 and TAAR1 antagonist 65*.
CCCCC(=O)Nc1ccc(C(=O)c2ccccc2)cc1 was read as zfTRPN1 agonist -1, GPR7 antagonist 20*, TAAR1 agonist 3, LANA-H2B inh 0, TRPML3 ag -2 and TAAR1 antagonist 0.
Screening O=C(Nc1ccc2c(c1)OCCO2)C1CC(c2ccccc2Cl)=NO1 (stereo not given) returned GPR7 antagonist 1, TAAR1 agonist 6, LANA-H2B inh 9.2* and TAAR1 antagonist 11.
`COc1ccccc1CC(=O)O/N=C(\N)Cc1cccc2ccccc12` gave zfTRPN1 agonist -1, GPR7 antagonist -8, TAAR1 agonist 75*, LANA-H2B inh -5, TRPML3 ag 0 and TAAR1 antagonist 41.
CC1(C(=O)Nc2ccc3[nH]ncc3c2)CCN1C(=O)Cc1ccc(-c2ccccc2)cc1 (stereo not given) was read as TAAR1 agonist 18 and TAAR1 antagonist 50*.
Cc1cccc(N2CCN(CC(=O)NCc3ccccc3)CC2)c1C was read as GPR7 antagonist -1, TAAR1 agonist 4, LANA-H2B inh 1 and TAAR1 antagonist 2.
`COc1cccc(-c2nc(-c3ccc(NC(=O)c4cccs4)cc3)no2)c1` gave zfTRPN1 agonist 2, GPR7 antagonist -6, TAAR1 agonist 6, LANA-H2B inh 1, TRPML3 ag 0 and TAAR1 antagonist 51*.
CCC(C)(C(=O)NC1CCCCC1)N(Cc1ccco1)C(=O)c1cnccn1 (stereo not given) was read as zfTRPN1 agonist 0, GPR7 antagonist 16*, TAAR1 agonist 3, LANA-H2B inh 0, TRPML3 ag 0 and TAAR1 antagonist -7.
Screening O=C(NCCN1CCOCC1)c1cc([N+](=O)[O-])ccc1Cl returned GPR7 antagonist -13, TAAR1 agonist 0, LANA-H2B inh -4 and TAAR1 antagonist 3.
`Cc1nn(C)c(C(=O)Nc2ccc(S(=O)(=O)NC34CC5CC(CC(C5)C3)C4)cc2)c1Br` gave zfTRPN1 agonist 2, GPR7 antagonist -5, LANA-H2B inh 57* and TRPML3 ag -1.
For CCCCNC(=O)C1CCN(C(=O)C2CCN(S(=O)(=O)c3ccc(C)cc3)CC2)CC1 the results were GPR7 antagonist -17, TAAR1 agonist 1, LANA-H2B inh 13* and TAAR1 antagonist -12.
Screening Nc1nc2c(ncn2[C@@H]2O[C@H](C(=O)NCC(c3ccccc3)c3ccccc3)[C@@H](O)[C@H]2O)c(=O)[nH]1 returned TAAR1 agonist 1 and TAAR1 antagonist -11.
